Assay [1] has as its target Histone deacetylase 1 (Homo sapiens, UniProt Q13547). The experiment in a line: Inhibition of recombinant HDAC1 (unknown origin) by homogeneous fluorescence release assay.
For assay [2], the target named is T1, Histone deacetylase 7 (Homo sapiens, UniProt Q8WUI4).
T1 sequence (Q8WUI4 whole entry): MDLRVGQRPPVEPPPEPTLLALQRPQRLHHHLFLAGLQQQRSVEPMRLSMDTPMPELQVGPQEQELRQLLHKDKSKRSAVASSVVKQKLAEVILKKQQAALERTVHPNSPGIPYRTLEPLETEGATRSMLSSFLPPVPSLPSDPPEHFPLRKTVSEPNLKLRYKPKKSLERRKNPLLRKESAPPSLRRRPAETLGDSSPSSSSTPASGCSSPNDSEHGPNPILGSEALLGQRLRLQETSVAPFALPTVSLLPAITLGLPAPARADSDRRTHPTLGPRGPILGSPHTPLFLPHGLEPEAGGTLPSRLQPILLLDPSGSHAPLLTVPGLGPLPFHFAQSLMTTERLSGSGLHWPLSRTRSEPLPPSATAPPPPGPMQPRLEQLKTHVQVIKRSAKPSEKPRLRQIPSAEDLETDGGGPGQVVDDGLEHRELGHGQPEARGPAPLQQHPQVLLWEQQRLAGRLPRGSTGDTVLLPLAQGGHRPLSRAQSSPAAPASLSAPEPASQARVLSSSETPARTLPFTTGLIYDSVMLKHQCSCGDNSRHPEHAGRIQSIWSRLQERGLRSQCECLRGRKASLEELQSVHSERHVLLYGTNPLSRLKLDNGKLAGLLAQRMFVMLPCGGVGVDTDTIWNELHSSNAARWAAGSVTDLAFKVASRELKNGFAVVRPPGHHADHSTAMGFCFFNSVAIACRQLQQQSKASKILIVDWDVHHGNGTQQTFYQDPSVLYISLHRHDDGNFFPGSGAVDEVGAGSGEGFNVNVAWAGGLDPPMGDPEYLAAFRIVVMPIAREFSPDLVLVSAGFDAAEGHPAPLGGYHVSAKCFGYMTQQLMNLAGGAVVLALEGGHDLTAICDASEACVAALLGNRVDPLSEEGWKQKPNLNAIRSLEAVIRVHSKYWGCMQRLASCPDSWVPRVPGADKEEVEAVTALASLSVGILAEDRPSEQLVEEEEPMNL
The experiment in a line: Inhibition of recombinant HDAC7 (unknown origin) by homogeneous fluorescence release assay. The essentials: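 Isoform enzyme assay run in 10-dose IC50 mode. Compounds were serially diluted 3-fold starting from 50 μM solutions.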

The target of assay [3] is Histone deacetylase 2 (Homo sapiens, UniProt Q92769). The experiment in a line: Inhibition of recombinant HDAC2 (unknown origin) by homogeneous fluorescence release assay.
Assay [4] deals with Histone deacetylase 3 (Homo sapiens, UniProt O15379). The experiment in a line: Inhibition of recombinant HDAC3 (unknown origin) by homogeneous fluorescence release assay.
Assay [5] has as its target Histone deacetylase 5 (Homo sapiens, UniProt Q9UQL6). The experiment in a line: Inhibition of recombinant HDAC5 (unknown origin) by homogeneous fluorescence release assay. The essentials:
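Recombinant HDAC isoform panel (HDAC1−11), tested in 10-dose IC50 mode with 3-fold serial dilution starting from 50 μM solutions.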

Assay [6] has as its system A204. The experiment in a line: Antiproliferative activity against human A204 cells after 24 to 72 hrs by […] dye exclusion assay. In kind it is functional, cell-based. The essentials:
(§1)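 Sarcosphere-derived CSCs, dissociated to single cells, plated at 50000/well in complete IMDM for adhesion. After 24 h, exposed to 0.5, 1 and 2 μM. Viable cells counted by dye exclusion at 24, 48 and 72 h. Growth inhibition is expressed relative to DMSO-treated controls. Three experiments in duplicate.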

For assay [7], the target named is T2, Histone deacetylase 8 (Homo sapiens, UniProt Q9BY41).
T2 sequence (Q9BY41 whole entry): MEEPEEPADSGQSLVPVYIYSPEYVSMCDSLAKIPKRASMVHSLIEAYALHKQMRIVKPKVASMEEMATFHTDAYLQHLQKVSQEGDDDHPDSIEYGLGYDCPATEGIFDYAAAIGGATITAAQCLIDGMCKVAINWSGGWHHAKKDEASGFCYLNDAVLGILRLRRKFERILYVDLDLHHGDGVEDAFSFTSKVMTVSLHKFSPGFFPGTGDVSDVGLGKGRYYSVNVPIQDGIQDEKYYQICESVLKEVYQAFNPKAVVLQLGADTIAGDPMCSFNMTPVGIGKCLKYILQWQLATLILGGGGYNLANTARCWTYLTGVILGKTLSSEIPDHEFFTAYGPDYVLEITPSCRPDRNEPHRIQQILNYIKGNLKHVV
The experiment in a line: Inhibition of recombinant HDAC8 (unknown origin) by homogeneous fluorescence release assay.

Assay [8] has as its system MG-63. The experiment in a line: Induction of human MG63 cell differentiation assessed as increase in bone nodule formation at 0.025 to 0.5 uM after 14 days by Alizarin Red S staining-based spectrophotometric analysis relative to control. In kind it is functional. The procedure, abridged: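 MG-63 sarcosphere-derived cells in mineralization medium (10 mM β-glycerophosphate, 10−8 M dexamethasone, ascorbic acid 2-phosphate) with continuous 0.025–0.5 μM exposure for 14 days. Fixed in 3.7% paraformaldehyde, then stained with 2% Alizarin Red S, pH 4.2, for 1 h. Dye eluted with 10% cetylpyridinium chloride and read at 570 nm. OD expressed relative to mineralization-medium control; triplicate.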

Assay [9] concerns the target T3, Histone deacetylase 11 (Homo sapiens, UniProt Q96DB2).
T3 sequence (Q96DB2 whole entry): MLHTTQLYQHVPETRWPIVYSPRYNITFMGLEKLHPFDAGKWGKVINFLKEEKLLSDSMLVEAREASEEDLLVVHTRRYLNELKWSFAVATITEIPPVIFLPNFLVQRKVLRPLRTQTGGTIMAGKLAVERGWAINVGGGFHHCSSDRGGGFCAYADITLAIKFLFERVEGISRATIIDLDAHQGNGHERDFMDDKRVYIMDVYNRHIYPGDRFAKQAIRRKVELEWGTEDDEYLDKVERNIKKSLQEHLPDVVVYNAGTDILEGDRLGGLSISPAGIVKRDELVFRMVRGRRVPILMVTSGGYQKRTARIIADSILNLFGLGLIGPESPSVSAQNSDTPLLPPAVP
The experiment in a line: Inhibition of recombinant HDAC11 (unknown origin) by homogeneous fluorescence release assay.

Assay [10] relates to HOS. The experiment in a line: Antiproliferative activity against HOS cells after 24 to 72 hrs by […] dye exclusion assay. In kind it is functional, cell-based. As to conditions: Homo sapiens. The procedure, abridged:
as §1

The results in this text go back to ChEMBL document CHEMBL3425488, “Novel histone deacetylase inhibitors induce growth arrest, apoptosis, and differentiation in sarcoma cancer stem cells” (J Med Chem, 2015).

Activity calls are given as the source filed them. The rule behind the calls is not given here.

Chain of Histone deacetylase 5 (Q9UQL6 whole entry, canonical isoform): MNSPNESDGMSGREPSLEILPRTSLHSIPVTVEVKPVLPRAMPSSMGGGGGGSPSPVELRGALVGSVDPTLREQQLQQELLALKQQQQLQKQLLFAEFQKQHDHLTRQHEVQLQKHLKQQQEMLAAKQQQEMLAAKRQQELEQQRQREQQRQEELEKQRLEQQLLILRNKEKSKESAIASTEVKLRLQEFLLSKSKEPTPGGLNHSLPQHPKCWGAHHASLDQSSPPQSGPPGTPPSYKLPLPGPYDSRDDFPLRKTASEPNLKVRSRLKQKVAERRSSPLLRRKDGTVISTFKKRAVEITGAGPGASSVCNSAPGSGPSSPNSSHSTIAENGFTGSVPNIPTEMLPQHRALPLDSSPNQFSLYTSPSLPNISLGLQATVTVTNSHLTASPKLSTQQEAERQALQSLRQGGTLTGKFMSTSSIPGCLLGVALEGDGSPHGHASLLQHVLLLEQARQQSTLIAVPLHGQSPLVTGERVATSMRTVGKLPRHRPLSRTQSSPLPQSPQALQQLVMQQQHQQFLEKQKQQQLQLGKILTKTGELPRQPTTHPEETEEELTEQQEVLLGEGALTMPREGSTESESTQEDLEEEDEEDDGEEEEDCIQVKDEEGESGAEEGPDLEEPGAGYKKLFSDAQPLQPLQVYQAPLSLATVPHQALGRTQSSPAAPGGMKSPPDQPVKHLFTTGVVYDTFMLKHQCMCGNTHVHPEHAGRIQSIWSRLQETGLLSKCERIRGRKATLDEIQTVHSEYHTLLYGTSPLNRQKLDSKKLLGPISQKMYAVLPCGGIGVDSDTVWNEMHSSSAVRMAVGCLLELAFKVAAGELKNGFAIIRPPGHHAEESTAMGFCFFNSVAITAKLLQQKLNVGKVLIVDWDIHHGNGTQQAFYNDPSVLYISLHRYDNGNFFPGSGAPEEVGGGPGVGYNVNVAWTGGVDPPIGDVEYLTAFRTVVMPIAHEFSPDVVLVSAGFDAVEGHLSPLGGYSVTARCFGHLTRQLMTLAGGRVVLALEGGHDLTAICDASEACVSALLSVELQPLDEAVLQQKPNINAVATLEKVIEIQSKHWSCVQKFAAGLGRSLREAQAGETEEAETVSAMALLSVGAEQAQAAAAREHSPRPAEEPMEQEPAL
Chain of Histone deacetylase 3 (O15379 whole entry): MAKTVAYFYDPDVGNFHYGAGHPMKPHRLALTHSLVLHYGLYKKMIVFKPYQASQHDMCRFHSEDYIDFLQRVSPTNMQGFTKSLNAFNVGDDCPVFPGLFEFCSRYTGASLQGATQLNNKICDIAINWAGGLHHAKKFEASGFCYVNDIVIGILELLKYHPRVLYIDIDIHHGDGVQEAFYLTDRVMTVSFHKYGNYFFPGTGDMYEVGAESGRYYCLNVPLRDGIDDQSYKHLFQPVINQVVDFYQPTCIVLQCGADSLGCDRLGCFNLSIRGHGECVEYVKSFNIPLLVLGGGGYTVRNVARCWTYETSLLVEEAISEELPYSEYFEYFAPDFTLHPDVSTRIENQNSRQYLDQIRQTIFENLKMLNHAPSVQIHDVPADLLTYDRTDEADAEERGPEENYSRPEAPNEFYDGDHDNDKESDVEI
Chain of Histone deacetylase 1 (Q13547 whole entry): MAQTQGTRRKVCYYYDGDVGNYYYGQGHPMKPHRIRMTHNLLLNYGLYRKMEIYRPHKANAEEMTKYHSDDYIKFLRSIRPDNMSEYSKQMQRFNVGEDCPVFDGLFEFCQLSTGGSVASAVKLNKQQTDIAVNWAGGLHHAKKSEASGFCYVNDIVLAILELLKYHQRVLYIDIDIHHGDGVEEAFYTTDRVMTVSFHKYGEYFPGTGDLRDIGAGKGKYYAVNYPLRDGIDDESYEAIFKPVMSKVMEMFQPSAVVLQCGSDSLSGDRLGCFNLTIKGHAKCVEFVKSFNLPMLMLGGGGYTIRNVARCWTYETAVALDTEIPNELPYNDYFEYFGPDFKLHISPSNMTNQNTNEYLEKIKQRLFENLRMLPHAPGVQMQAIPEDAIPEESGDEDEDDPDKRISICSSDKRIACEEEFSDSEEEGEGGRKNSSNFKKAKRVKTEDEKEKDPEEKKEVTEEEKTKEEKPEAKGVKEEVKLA
Chain of Histone deacetylase 2 (Q92769 whole entry): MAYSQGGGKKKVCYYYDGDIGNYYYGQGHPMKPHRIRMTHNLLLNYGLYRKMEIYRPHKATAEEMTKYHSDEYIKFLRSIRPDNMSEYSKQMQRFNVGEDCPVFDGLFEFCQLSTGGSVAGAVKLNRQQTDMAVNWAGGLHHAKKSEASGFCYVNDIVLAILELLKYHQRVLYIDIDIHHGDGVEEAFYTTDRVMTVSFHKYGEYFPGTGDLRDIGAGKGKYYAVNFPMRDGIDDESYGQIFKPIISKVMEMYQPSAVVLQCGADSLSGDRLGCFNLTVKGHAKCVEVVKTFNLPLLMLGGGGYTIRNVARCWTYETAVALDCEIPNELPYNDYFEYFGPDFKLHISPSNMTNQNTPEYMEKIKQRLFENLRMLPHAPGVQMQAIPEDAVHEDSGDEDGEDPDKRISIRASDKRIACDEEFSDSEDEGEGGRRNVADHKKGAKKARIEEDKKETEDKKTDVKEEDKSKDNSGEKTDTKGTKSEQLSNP

Turning to `O=C(/C=C/c1ccc(NC(=O)C(Cc2ccccc2)c2ccccc2)cn1)NO` (centres undefined), the IC50 in [1] stood at 1.42 µM; in [2], 8.77 µM; in [3], 1.77 µM; in assay [4] it was 0.08 µM; in assay [5] it was 9.37 µM; in [7] it was 0.61 µM. Further, the IC50 in assay [9] amounted to 10.2 µM. Also, the Activity entry in assay [6] and in assay [10] was “Dose-dependent effect” each time. Further, the outcome in assay [8] was inactive.
As for `O=C(CCCCSc1nc(-c2ccc(-c3ccccc3)cc2)cc(=O)[nH]1)NO`, the IC50 in assay [2] and in [5] was more than 50 µM each time. Moreover, the Activity result in assay [6] and in assay [10] was “Dose-dependent effect” throughout.
